Results gathered from unrelated publications.
HTR2B: 5-hydroxytryptamine receptor 2B (HTR2B, Homo sapiens, UniProt P41595)
TNKS2: Poly [ADP-ribose] polymerase tankyrase-2 (TNKS2, Homo sapiens, UniProt Q9H2K2)
FLT3 ITD: Receptor-type tyrosine-protein kinase FLT3 (FLT3, Homo sapiens, UniProt P36888, ITD)
TOP2A: DNA topoisomerase 2-alpha (TOP2A, Homo sapiens, UniProt P11388)

Cc1cc(-c2ccccc2)nnc1NCCN1CCOCC1
IC50 (HTR2B; calcium signal; antagonist): 6200 nM

CNC(=O)c1ccc(C(=O)Nc2ccc3c(=O)[nH]c(-c4ccc(C(C)(C)O)cc4)nc3c2)cc1
IC50 (TNKS2; enzyme activity; inhibitor): 30.4 nM

Cn1cc(C2=C(c3cn(CCCSC(=N)N)c4ccccc34)C(=O)NC2=O)c2ccccc21
IC50 (Mitogen-activated protein kinase kinase kinase 8 (MAP3K8, Homo sapiens, UniProt P41279); enzyme activity; inhibitor): 11000 nM

CN(C)CCNC(=O)c1ccc(-c2nc3ccc4[nH]ncc4c3c3c2CCCC3)c(F)c1
IC50 (FLT3 ITD; enzyme activity; inhibitor): 112 nM

Fc1ccccc1Nc1nc(-c2ccncc2)nc2c1CNCC2
IC50 (TOP2A; enzyme activity; inhibitor): 4500 nM

Cc1cc2c(cc1C)N[C@H](c1ccccc1)[C@@H](O)C(=O)N2
IC50 (Aurora kinase C (AURKC, Homo sapiens, UniProt Q9UQB9); enzyme activity; inhibitor; ELISA): 211 nM

CCCCCCC#Cc1cncc(-c2nnc(SCc3cc([N+](=O)[O-])cc([N+](=O)[O-])c3)n2C2CCNCC2)c1
IC50 (mraY (Staphylococcus aureus, UniProt Q2FZ93); enzyme activity; inhibitor): ~100000 nM

Cc1n[nH]c2ccc3nc(-c4ccc(C(=O)NCCN(C)C)cc4)c4c(c3c12)CCCCC4
IC50 (Receptor-type tyrosine-protein kinase FLT3 (FLT3, Homo sapiens, UniProt P36888, F691L); enzyme activity; inhibitor): 104 nM

CC(C)(O)c1ccc(-c2nc3cc(NC(=O)c4cnc(Oc5ccccc5)nc4)ccc3c(=O)[nH]2)cc1
IC50 (TNKS2; enzyme activity; inhibitor): 7.96 nM

CN1CCC(CNc2ccc3ncc(-c4cccc(OC(F)(F)F)c4)n3n2)CC1
IC50 (HTR2B; calcium signal; antagonist): 2810 nM

CC(C)(O)c1ccc(-c2nc3cc(NC(=O)c4ccc(-c5ccccc5)cc4)ccc3c(=O)[nH]2)cc1
IC50 (TNKS2; enzyme activity; inhibitor): 35 nM

CN(C)CCNC(=O)c1ccc(-c2nc3ccc4[nH]ncc4c3c3c2CCCCC3)cc1
IC50 (Receptor-type tyrosine-protein kinase FLT3 (FLT3, Homo sapiens, UniProt P36888); enzyme activity; inhibitor): 48 nM

COc1cccc(Nc2nc(-c3ccncc3)nc3c2CNCC3)c1
IC50 (TOP2A; enzyme activity; inhibitor): 120000 nM

CN(C)CCNC(=O)c1ccc(-c2nc3ccc4[nH]ncc4c3c3c2CCCCC3)cn1
IC50 (FLT3 ITD; enzyme activity; inhibitor): 420 nM

CNC(=O)[C@H](Cc1c[nH]c2ccccc12)NC(=O)[C@@H](CC(=O)NO)CC(C)C
IC50 (Stromelysin-1 (MMP3, Homo sapiens, UniProt P08254); enzyme activity; inhibitor): 12.5 nM
